From BindingDB's records for doi:10.1021/np970237h (University of Antwerp, 1998)

Target: Xanthine dehydrogenase/oxidase (Homo sapiens, UniProt P47989)
Experiment: Inhibition of xanthine oxidase assessed as decrease in uric acid production by spectrophotometry
Method in brief: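 Flavonoid at various concentrations with 50 µM xanthine, 0.2 mM hydroxylamine and 0.1 mM EDTA. Stopped with HCl, then uric acid read as absorbance at 290 nm against an enzyme-free blank. IC50 by linear regression.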

Chain of Xanthine dehydrogenase/oxidase (P47989 whole entry): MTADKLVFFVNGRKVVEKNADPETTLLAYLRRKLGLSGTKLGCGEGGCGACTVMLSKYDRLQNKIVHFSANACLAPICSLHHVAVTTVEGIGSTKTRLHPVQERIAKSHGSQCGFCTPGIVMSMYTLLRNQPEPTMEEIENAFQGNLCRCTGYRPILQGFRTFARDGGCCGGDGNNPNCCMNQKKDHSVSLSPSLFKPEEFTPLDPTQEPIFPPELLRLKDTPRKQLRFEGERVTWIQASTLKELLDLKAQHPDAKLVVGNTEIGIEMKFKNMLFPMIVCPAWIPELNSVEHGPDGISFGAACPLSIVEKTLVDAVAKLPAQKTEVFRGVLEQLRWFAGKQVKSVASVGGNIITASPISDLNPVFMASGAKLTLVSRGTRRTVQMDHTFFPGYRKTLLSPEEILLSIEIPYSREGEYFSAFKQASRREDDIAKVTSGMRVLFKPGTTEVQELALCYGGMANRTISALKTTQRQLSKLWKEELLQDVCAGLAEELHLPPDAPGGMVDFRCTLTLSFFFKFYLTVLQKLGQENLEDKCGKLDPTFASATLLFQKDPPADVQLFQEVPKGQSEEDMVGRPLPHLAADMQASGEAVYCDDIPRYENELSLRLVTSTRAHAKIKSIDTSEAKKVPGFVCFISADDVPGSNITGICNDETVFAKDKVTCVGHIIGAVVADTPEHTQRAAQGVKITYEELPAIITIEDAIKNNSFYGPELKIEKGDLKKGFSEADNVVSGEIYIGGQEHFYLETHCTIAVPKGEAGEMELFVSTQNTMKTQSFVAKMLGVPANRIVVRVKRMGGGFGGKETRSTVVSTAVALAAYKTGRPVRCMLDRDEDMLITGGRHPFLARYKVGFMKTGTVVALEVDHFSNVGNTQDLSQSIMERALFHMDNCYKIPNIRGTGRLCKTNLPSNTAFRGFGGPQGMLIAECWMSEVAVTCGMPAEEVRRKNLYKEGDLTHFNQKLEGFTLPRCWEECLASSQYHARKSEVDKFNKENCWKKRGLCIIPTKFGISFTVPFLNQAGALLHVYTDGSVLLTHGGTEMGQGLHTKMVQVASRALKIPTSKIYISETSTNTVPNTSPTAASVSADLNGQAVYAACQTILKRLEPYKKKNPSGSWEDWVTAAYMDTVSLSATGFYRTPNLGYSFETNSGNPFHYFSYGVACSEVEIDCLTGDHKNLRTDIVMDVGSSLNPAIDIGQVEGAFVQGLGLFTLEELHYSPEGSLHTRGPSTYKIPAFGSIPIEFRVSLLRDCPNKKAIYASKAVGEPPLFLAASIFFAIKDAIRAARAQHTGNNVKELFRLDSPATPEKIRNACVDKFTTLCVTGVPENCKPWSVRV

C[C@@H]1O[C@@H](Oc2c(-c3ccc(O)c(O)c3)oc3cc(O)cc(=O)c-3c2O)[C@H](O)[C@H](O)[C@H]1O
IC50: > 100 µM

O=C(C=Cc1ccc(O)cc1)OC[C@H]1O[C@@H](Oc2c(-c3ccc(O)cc3)oc3cc(O)cc(=O)c-3c2O)[C@H](O)[C@@H](O)[C@@H]1O [kaempferol-3-beta-D-(6-O-trans-p-coumaroyl)glucopyranoside]
IC50: > 100 µM
